Measured values from different studies.
Lines come from different studies, so protocols differ.
Target: Serine/threonine-protein kinase 4 (STK4, Homo sapiens, UniProt Q13043)
Residues used in one study (Q13043 1-487): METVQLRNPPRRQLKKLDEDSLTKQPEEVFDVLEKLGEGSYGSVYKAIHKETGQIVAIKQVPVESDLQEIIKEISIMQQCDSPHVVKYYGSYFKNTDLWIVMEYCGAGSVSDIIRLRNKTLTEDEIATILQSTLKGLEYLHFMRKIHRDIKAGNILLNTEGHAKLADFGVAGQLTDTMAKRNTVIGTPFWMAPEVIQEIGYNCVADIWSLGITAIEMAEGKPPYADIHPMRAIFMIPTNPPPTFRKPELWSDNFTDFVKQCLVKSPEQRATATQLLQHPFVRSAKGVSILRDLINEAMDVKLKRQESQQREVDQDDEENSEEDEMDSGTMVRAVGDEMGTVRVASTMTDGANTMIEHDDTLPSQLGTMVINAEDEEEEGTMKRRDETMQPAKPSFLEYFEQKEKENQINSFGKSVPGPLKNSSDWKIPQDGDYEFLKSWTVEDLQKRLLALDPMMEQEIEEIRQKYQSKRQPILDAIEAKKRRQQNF

Cn1cncc1[C@](O)(COc1ccc(C#N)cc1-c1ccc(OC(F)(F)F)cc1)c1ccc(C#N)cc1  remaining binding (cell-free assay; competition with immobilised ligand; 1 µM): 86%
COc1ncccc1-c1cnn2ccc(N3CCN(C(=O)OC(C)C)CC3)nc12  remaining binding (binding; competition with immobilised ligand; 1 µM): 40%
Clc1cccc(-c2c[nH]c3nccc(N4CCOCC4)c23)c1  ΔTm (thermal stability; DSF; 20 µM): > 8 °C
Nc1ncc(-c2nc(N3CCOCC3)nc(N3CCOCC3)n2)c(C(F)F)n1  remaining binding (binding; competition with immobilised ligand; 10 µM): 86%
Cn1cc(-c2cccc(N3CCc4c(sc5c4CC(C)(C)C5)C3=O)c2CO)cc(Nc2ccncn2)c1=O  inhibition (enzyme activity; inhibitor; 1 µM): -4%
NC(=O)c1cccc(-c2c[nH]c3ncnc(N4CCOCC4)c23)c1  ΔTm (thermal stability; DSF; 20 µM): > 8 °C
O=c1[nH]c2ccccc2n1C1CCN(Cc2ccc(-c3[nH]c4cc5ncnc5cc4nc3-c3ccccc3)cc2)CC1  remaining signal (cell-free assay; 0.5 µM): 95.2%
C#Cc1n[nH]c2c(-c3cn([C@@H](C)c4ccccc4)c(=O)[nH]c3=O)cc(F)cc12  inhibition (enzyme activity; inhibitor; 0.1 µM): -0.9%
CC(C)(C)c1cc(C=C(C#N)C#N)cc(Br)c1O  remaining activity (enzyme activity; inhibitor; 0.5 µM): 90.5%
Cc1nn(C)cc1-c1nc2c(N3CCN(Cc4ccc(Cl)cc4)CC3)c(Cl)cnc2[nH]1  remaining binding (binding; competition with immobilised ligand; 1 µM): 100%
C#Cc1n[nH]c2c(-c3cn(C(C)c4ccccn4)c(=O)[nH]c3=O)cc(F)cc12 (stereo not drawn)  inhibition (enzyme activity; inhibitor; 1 µM): 3.7%
Cn1cc(-c2cc(F)cc(N3CCn4c(cc5c4CCCC5)C3=O)c2CO)cc(Nc2ccc(N3CCN(C4COC4)CC3)cn2)c1=O  inhibition (enzyme activity; inhibitor; 0.1 µM): 13%
